# Results as given in ChEMBL document CHEMBL5058577, “EUbOPEN Chemogenomics Library 2 (Multiplex)” (2022).
# Test system: HEK-293T
# Experiment: Multiplex assay against HEK293T
# Type: toxicity, cell-based
# Settings: human
# In short: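 At seeding, live cells were stained with Hoechst33342, BioTracker Green Microtubule Cytoskeleton Dye, MitoTracker Red and Annexin V Alexa Fluor 680. After compound addition they were imaged on a CQ1 microscope at 37°C and 5% CO2, and CellPathfinder machine-learning gating sorted them into Hoechst high-intensity objects or normal cells, with normal cells further split into healthy, pyknosed or fragmented nuclei and pyknosed cells into mitotic or apoptotic. Tubulin, mitochondrial-mass and membrane-permeability phenotypes are given as per cents of cells with healthy nuclei.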
# [1] = 12 h, 1 µM, compound concentration 1 uM, replicate 1
# [2] = 12 h, 1 µM, compound concentration 1 uM, replicate 2
# [3] = 12 h, 10 µM, compound concentration 10 uM, replicate 1
# [4] = 12 h, 10 µM, compound concentration 10 uM, replicate 2
# [5] = 24 h, 1 µM, compound concentration 1 uM, replicate 1
# [6] = 24 h, 1 µM, compound concentration 1 uM, replicate 2
# [7] = 24 h, 10 µM, compound concentration 10 uM, replicate 1
# [8] = 24 h, 10 µM, compound concentration 10 uM, replicate 2
# [9] = 48 h, 1 µM, compound concentration 1 uM, replicate 1
# [10] = 48 h, 1 µM, compound concentration 1 uM, replicate 2
# [11] = 48 h, 10 µM, compound concentration 10 uM, replicate 1
# [12] = 48 h, 10 µM, compound concentration 10 uM, replicate 2
smiles,measurement,setting,value
CCc1cc2cc(NS(=O)(=O)c3ccc(C#N)cc3)ccc2n(CC)c1=O,Population Apoptotic (%),[1],43%
same,Population Fragmented Nuclei (%),[1],8%
same,Population Healthy Nuclei (%),[1],78%
same,Population Hoechst High Intensity Objects (%),[1],9%
same,Population Membrane Permeable-Phenotype (%),[1],0%
same,Population Mitochondria Different-Phenotype (%),[1],37%
same,Population Mitotic Cells (%),[1],56%
same,Population Normal (%),[1],90%
same,Population Pyknosed Nuclei (%),[1],12%
same,Population Tubulin-Different-Phenotype (%),[1],28%
same,Total Cell Count,[1],411
same,Population Apoptotic (%),[2],40%
same,Population Fragmented Nuclei (%),[2],7%
same,Population Hoechst High Intensity Objects (%),[2],7%
same,Population Mitochondria Different-Phenotype (%),[2],64%
same,Population Mitotic Cells (%),[2],59%
same,Population Normal (%),[2],92%
same,Population Pyknosed Nuclei (%),[2],14%
same,Population Tubulin-Different-Phenotype (%),[2],29%
same,Total Cell Count,[2],338
same,Population Apoptotic (%),[3],38%
same,Population Fragmented Nuclei (%),[3],7%
same,Population Healthy Nuclei (%),[3],80%
same,Population Hoechst High Intensity Objects (%),[3],7%
same,Population Membrane Permeable-Phenotype (%),[3],0%
same,Population Mitochondria Different-Phenotype (%),[3],47%
same,Population Mitotic Cells (%),[3],61%
same,Population Normal (%),[3],92%
same,Population Pyknosed Nuclei (%),[3],12%
same,Population Tubulin-Different-Phenotype (%),[3],48%
same,Total Cell Count,[3],404
same,Population Apoptotic (%),[4],65%
same,Population Fragmented Nuclei (%),[4],6%
same,Population Healthy Nuclei (%),[4],69%
same,Population Hoechst High Intensity Objects (%),[4],16%
same,Population Mitochondria Different-Phenotype (%),[4],71%
same,Population Mitotic Cells (%),[4],34%
same,Population Normal (%),[4],83%
same,Population Pyknosed Nuclei (%),[4],23%
same,Population Tubulin-Different-Phenotype (%),[4],41%
same,Total Cell Count,[4],291
same,Population Apoptotic (%),[5],29%
same,Population Fragmented Nuclei (%),[5],8%
same,Population Healthy Nuclei (%),[5],80%
same,Population Hoechst High Intensity Objects (%),[5],5%
same,Population Membrane Permeable-Phenotype (%),[5],1%
same,Population Mitochondria Different-Phenotype (%),[5],19%
same,Population Mitotic Cells (%),[5],70%
same,Population Normal (%),[5],94%
same,Population Pyknosed Nuclei (%),[5],11%
same,Population Tubulin-Different-Phenotype (%),[5],18%
same,Total Cell Count,[5],510
same,Population Apoptotic (%),[6],43%
same,Population Fragmented Nuclei (%),[6],7%
same,Population Healthy Nuclei (%),[6],84%
same,Population Membrane Permeable-Phenotype (%),[6],0%
same,Population Mitochondria Different-Phenotype (%),[6],44%
same,Population Mitotic Cells (%),[6],56%
same,Population Pyknosed Nuclei (%),[6],7%
same,Population Tubulin-Different-Phenotype (%),[6],22%
same,Total Cell Count,[6],403
same,Population Apoptotic (%),[7],33%
same,Population Fragmented Nuclei (%),[7],9%
same,Population Healthy Nuclei (%),[7],80%
same,Population Hoechst High Intensity Objects (%),[7],6%
same,Population Membrane Permeable-Phenotype (%),[7],0%
same,Population Mitochondria Different-Phenotype (%),[7],36%
same,Population Mitotic Cells (%),[7],66%
same,Population Normal (%),[7],93%
same,Population Pyknosed Nuclei (%),[7],10%
same,Population Tubulin-Different-Phenotype (%),[7],32%
same,Total Cell Count,[7],478
same,Population Apoptotic (%),[8],63%
same,Population Fragmented Nuclei (%),[8],10%
same,Population Healthy Nuclei (%),[8],73%
same,Population Hoechst High Intensity Objects (%),[8],17%
same,Population Membrane Permeable-Phenotype (%),[8],1%
same,Population Mitochondria Different-Phenotype (%),[8],58%
same,Population Mitotic Cells (%),[8],36%
same,Population Normal (%),[8],82%
same,Population Pyknosed Nuclei (%),[8],16%
same,Population Tubulin-Different-Phenotype (%),[8],29%
same,Total Cell Count,[8],332
same,Population Apoptotic (%),[9],30%
same,Population Fragmented Nuclei (%),[9],11%
same,Population Healthy Nuclei (%),[9],81%
same,Population Hoechst High Intensity Objects (%),[9],2%
same,Population Membrane Permeable-Phenotype (%),[9],1%
same,Population Mitochondria Different-Phenotype (%),[9],11%
same,Population Mitotic Cells (%),[9],69%
same,Population Normal (%),[9],97%
same,Population Pyknosed Nuclei (%),[9],6%
same,Population Tubulin-Different-Phenotype (%),[9],13%
same,Total Cell Count,[9],878
same,Population Apoptotic (%),[10],38%
same,Population Fragmented Nuclei (%),[10],14%
same,Population Healthy Nuclei (%),[10],79%
same,Population Hoechst High Intensity Objects (%),[10],4%
same,Population Mitochondria Different-Phenotype (%),[10],23%
same,Population Mitotic Cells (%),[10],61%
same,Population Normal (%),[10],95%
same,Population Pyknosed Nuclei (%),[10],5%
same,Population Tubulin-Different-Phenotype (%),[10],12%
same,Total Cell Count,[10],608
same,Population Apoptotic (%),[11],26%
same,Population Fragmented Nuclei (%),[11],14%
same,Population Healthy Nuclei (%),[11],78%
same,Population Hoechst High Intensity Objects (%),[11],4%
same,Population Membrane Permeable-Phenotype (%),[11],1%
same,Population Mitochondria Different-Phenotype (%),[11],23%
same,Population Mitotic Cells (%),[11],73%
same,Population Normal (%),[11],95%
same,Population Pyknosed Nuclei (%),[11],6%
same,Population Tubulin-Different-Phenotype (%),[11],20%
same,Total Cell Count,[11],734
same,Population Apoptotic (%),[12],47%
same,Population Fragmented Nuclei (%),[12],16%
same,Population Healthy Nuclei (%),[12],73%
same,Population Hoechst High Intensity Objects (%),[12],10%
same,Population Mitochondria Different-Phenotype (%),[12],40%
same,Population Mitotic Cells (%),[12],52%
same,Population Normal (%),[12],89%
same,Population Pyknosed Nuclei (%),[12],9%
same,Population Tubulin-Different-Phenotype (%),[12],23%
same,Total Cell Count,[12],383
